In ChEMBL document CHEMBL4014271, “Trimeric and Tetrameric A-Type Procyanidins from Peanut Skins” (2017):
Activity calls are given as the source filed them. The calls are words filed in the database; no cut-off is given here.

Key:
Assay type in all cases: functional
RAW264.7 [1] = assay: Anti-inflammatory activity in mouse RAW264.7 cells assessed as inhibition of LPS-induced TNFalpha secretion at 10 ug/ml preincubated for 1 hr followed by LPS stimulation for 23 hrs by ELISA relative to control
Method in brief: (§1)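 RAW264.7 murine macrophages were grown in DMEM with 10% FBS at 37 °C in 5% CO2 and seeded at 5 × 10^5 to 80−90% confluence. Procyanidins in sterile water were added at 10, 50 or 100 μg/mL for 1 h. LPS (E. coli 0111:B4, 1 μg/mL) followed for 23 h. TNF-α in the collected medium was measured by ELISA and reported as % inhibition of LPS-dependent secretion.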

RAW264.7 [2] = assay: Anti-inflammatory activity in mouse RAW264.7 cells assessed as inhibition of LPS-induced TNFalpha secretion at 50 ug/ml preincubated for 1 hr followed by LPS stimulation for 23 hrs by ELISA relative to control; method in brief: as §1
RAW264.7 [3] = assay: Anti-inflammatory activity in mouse RAW264.7 cells assessed as inhibition of LPS-induced TNFalpha secretion at 100 ug/ml preincubated for 1 hr followed by LPS stimulation for 23 hrs by ELISA relative to control; method in brief: as §1

SMILES	inhibition at 10 µg/mL (RAW264.7 [1]) [%]	inhibition at 50 µg/mL (RAW264.7 [2]) [%]	inhibition at 100 µg/mL (RAW264.7 [3]) [%]	inhibition (RAW264.7 [3])
Oc1cc(O)c2c(c1)O[C@@]1(c3ccc(O)c(O)c3)Oc3cc(O)c4c(c3[C@@H]2[C@H]1O)O[C@@]1(c2ccc(O)c(O)c2)Oc2cc(O)c3c(c2[C@@H]4[C@H]1O)O[C@H](c1ccc(O)c(O)c1)[C@@H](O)C3	6.28	78.8	100	
Oc1cc(O)c2c(c1)O[C@@]1(c3ccc(O)c(O)c3)Oc3cc(O)c4c(c3[C@@H]2[C@H]1O)O[C@H](c1ccc(O)c(O)c1)[C@H](O)[C@H]4c1c(O)cc2c(c1O)[C@@H]1c3c(cc(O)c4c3O[C@H](c3ccc(O)c(O)c3)[C@@H](O)C4)O[C@](c3ccc(O)c(O)c3)(O2)[C@@H]1O	4.26	71.2	98.6	
Oc1cc(O)c2c(c1)O[C@@]1(c3ccc(O)c(O)c3)Oc3cc(O)c4c(c3[C@@H]2[C@H]1O)O[C@H](c1ccc(O)c(O)c1)[C@@H](O)C4				inactive
Oc1cc(O)c2c(c1)O[C@@H](c1ccc(O)c(O)c1)[C@@H](O)[C@H]2c1c(O)cc(O)c2c1O[C@@]1(c3ccc(O)c(O)c3)Oc3cc(O)c4c(c3[C@@H]2[C@H]1O)O[C@H](c1ccc(O)c(O)c1)[C@@H](O)C4				inactive
Oc1cc(O)c2c(c1)O[C@@]1(c3ccc(O)c(O)c3)Oc3cc(O)c4c(c3[C@@H]2[C@H]1O)O[C@H](c1ccc(O)c(O)c1)[C@H](O)[C@H]4c1c(O)cc2c(c1O)[C@@H]1c3c(cc(O)c4c3O[C@H](c3ccc(O)c(O)c3)[C@H](O)C4)O[C@](c3ccc(O)c(O)c3)(O2)[C@@H]1O	82.2	100	100	
Oc1cc(O)c2c(c1)O[C@@]1(c3ccc(O)c(O)c3)Oc3cc(O)c4c(c3[C@@H]2[C@H]1O)O[C@H](c1ccc(O)c(O)c1)[C@H](O)[C@H]4c1c(O)cc2c(c1O)C[C@H](O)[C@@H](c1ccc(O)c(O)c1)O2	28.6	99.4	100	
Oc1cc(O)c2c(c1)O[C@H](c1ccc(O)c(O)c1)[C@H](O)[C@H]2c1c(O)cc2c(c1O)[C@@H]1c3c(cc(O)c4c3O[C@H](c3ccc(O)c(O)c3)[C@@H](O)C4)O[C@](c3ccc(O)c(O)c3)(O2)[C@@H]1O	0	89.7	100	
